The source made the active and inactive calls. No cut-off for these calls is given here.
Key:
[1] = target: NACHT, LRR and PYD domains-containing protein 3 (Mus musculus, UniProt Q8R4B8); experiment: Inhibition of NLRP3 inflammasome activation in LPS treated mouse J774.A1 cells assessed as inhibition of ATP-stimulated IL-1beta secretion pre-incubated for 30 mins followed by ATP addition measured after 30 mins by ELISA; assay type: cell-based
Outline: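 Murine J774A.1 macrophages seeded at 1×10^5 cells/well overnight, then primed with E. coli O111:B4 LPS (final 1 µg/mL) for 4.5 h. Compounds added for 30 min, then ATP (5 mM) for 30 min to activate NLRP3. IL-1β released into the supernatant quantified by mouse IL-1β ELISA.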

[2] = Drug uptake in monkey brain assessed as standardized uptake value at iv administration by PET/MR imaging analysis; assay type: ADME, organism-based, Macaca mulatta; settings: rhesus monkey, in vivo
Outline: (§1)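 Single rhesus macaque (n=1). Radiotracer 5.20 mCi given i.v. through an antecubital catheter. Dynamic PET/MR acquired on a 3T scanner with a BrainPET insert, 3D-OSEM reconstruction, registration to the INIA19/NeuroMaps atlas. Regional activity expressed as SUV, with an arterial line for plasma metabolite analysis.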

[3] = Drug uptake in monkey cerebellum at iv administration by PET/MR imaging analysis; assay type: ADME, organism-based, Macaca mulatta; settings: rhesus monkey, in vivo; outline: as §1
[4] = Drug uptake in monkey hippocampus at iv administration by PET/MR imaging analysis; assay type: ADME, organism-based, Macaca mulatta; settings: rhesus monkey, in vivo; outline: as §1
[5] = Drug uptake in monkey insula at iv administration by PET/MR imaging analysis; assay type: ADME, organism-based, Macaca mulatta; settings: rhesus monkey, in vivo; outline: as §1
[6] = Drug uptake in monkey putamen at iv administration by PET/MR imaging analysis; assay type: ADME, organism-based, Macaca mulatta; settings: rhesus monkey, in vivo; outline: as §1
[7] = Drug uptake in monkey thalamus at iv administration by PET/MR imaging analysis; assay type: ADME, organism-based, Macaca mulatta; settings: rhesus monkey, in vivo; outline: as §1
[8] = target: T1, Interferon-inducible protein AIM2 (Mus musculus) (UniProt Q91VJ1); experiment: Inhibition of AIM2 inflammasome activation in LPS treated mouse J774.A1 cells assessed as inhibition of IL-1beta secretion at 3 uM pre-incubated for 1 hr followed by Poly (dA:dT) stimulation for 4 hrs by ELISA; assay type: cell-based; settings: time 5.0 hrs
T1 sequence (whole entry): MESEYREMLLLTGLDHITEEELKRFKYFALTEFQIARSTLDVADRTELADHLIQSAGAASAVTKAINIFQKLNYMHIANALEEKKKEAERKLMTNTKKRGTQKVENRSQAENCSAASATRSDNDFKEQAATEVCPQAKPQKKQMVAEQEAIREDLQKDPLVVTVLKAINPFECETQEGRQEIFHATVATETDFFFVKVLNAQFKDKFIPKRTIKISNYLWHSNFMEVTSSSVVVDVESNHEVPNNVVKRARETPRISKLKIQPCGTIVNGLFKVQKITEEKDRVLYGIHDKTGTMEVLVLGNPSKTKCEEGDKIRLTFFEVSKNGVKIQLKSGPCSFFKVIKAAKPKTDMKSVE
Outline: (§2)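 J774A.1 cells at 1×10^5/well, plated overnight. Co-treated with LPS (1 µg/mL) and compound for 1 h. AIM2 triggered by poly(dA:dT) (4 µg/mL) transfected with Lipofectamine 2000 for 4 h. NLRC4 triggered by flagellin (1 µg/mL) delivered with a transfection kit for 6 h. Supernatant IL-1β read by mouse ELISA.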

[9] = target: T1, Interferon-inducible protein AIM2 (Mus musculus); experiment: Inhibition of AIM2 inflammasome activation in LPS treated mouse J774.A1 cells assessed as inhibition of IL-1beta secretion at 10 uM pre-incubated for 1 hr followed by Poly (dA:dT) stimulation for 4 hrs by ELISA; assay type: cell-based; settings: time 5.0 hrs; outline: as §2
[10] = target: NLR family CARD domain-containing protein 4 (Mus musculus) (UniProt Q3UP24); experiment: Inhibition of NLRC4 inflammasome activation in LPS treated mouse J774.A1 cells assessed as inhibition of IL-1beta secretion at 3 uM pre-incubated for 1 hr followed by flagellin stimulation for 6 hrs by ELISA; assay type: cell-based; settings: time 7.0 hrs; outline: as §2
[11] = target: NLR family CARD domain-containing protein 4 (Mus musculus) (UniProt Q3UP24); experiment: Inhibition of NLRC4 inflammasome activation in LPS treated mouse J774.A1 cells assessed as inhibition of IL-1beta secretion at 10 uM pre-incubated for 1 hr followed by flagellin stimulation for 6 hrs by ELISA; assay type: cell-based; settings: time 7.0 hrs; outline: as §2
[12] = target: NACHT, LRR and PYD domains-containing protein 3 (Mus musculus) (UniProt Q8R4B8); experiment: Inhibition of NLRP3 inflammasome activation in LPS treated mouse J774.A1 cells assessed as inhibition of TNF-alpha secretion at <=3 uM followed by LPS addition measured after 4.5 hrs by ELISA; assay type: cell-based
[13] = target: NACHT, LRR and PYD domains-containing protein 3 (Mus musculus) (UniProt Q8R4B8); experiment: Inhibition of NLRP3 inflammasome activation in LPS treated mouse J774.A1 cells assessed as inhibition of ATP-stimulated IL-1beta secretion at 0.1 to 1 uM pre-incubated for 30 mins followed by ATP addition measured after 30 mins by ELISA; assay type: cell-based; settings: dose 0.1-1 µM, time 60.0 min
Outline: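 J774A.1 cells plated at 1 × 10^5 cells/well overnight, primed with E. coli 0111:B4 LPS (final 1 μg/mL) for 4.5 h. Compound added for 30 min, then ATP (5 mM) for 30 min to activate NLRP3. IL-1β in supernatant measured by mouse IL-1β ELISA.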

[14] = target: NACHT, LRR and PYD domains-containing protein 3 (Mus musculus) (UniProt Q8R4B8); experiment: Inhibition of NLRP3 inflammasome activation in LPS treated mouse J774.A1 cells assessed as inhibition of nigericin-stimulated IL-1beta secretion at 0.1 to 1 uM pre-incubated for 30 mins followed by nigericin addition measured after 30 mins by ELISA; assay type: cell-based; settings: dose 0.1-1 µM, time 60.0 min
[15] = target: NACHT, LRR and PYD domains-containing protein 3 (Mus musculus) (UniProt Q8R4B8); experiment: Inhibition of NLRP3 inflammasome activation in LPS treated mouse J774.A1 cells assessed as inhibition of TNF-alpha secretion at 0.1 to 10 uM followed by LPS addition measured after 4.5 hrs by ELISA; assay type: cell-based; settings: dose 0.1-10 µM
[16] = target: NACHT, LRR and PYD domains-containing protein 3 (Mus musculus) (UniProt Q8R4B8); experiment: Binding affinity to NLRP3 in wild type C57BL/6 mouse brain incubated for 20 mins by autoradiography; assay type: tissue-based; settings: tested as the 11C-labelled form
Outline: (§3)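 Frozen mouse brain sections preincubated in 50 mM Tris-HCl pH 7.4 for 30 min at ambient temperature, then incubated 20 min at ambient temperature with [11C]8 (5 mCi/L, ~1 nM). For blocking, unlabeled ligand (10 μM) added to the incubation solution beforehand (n = 4). Sections washed in Tris-HCl (3 × 5 min), dried, exposed to imaging plates 120 min; ROI signal given as DLU/mm2.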

[17] = target: NACHT, LRR and PYD domains-containing protein 3 (Mus musculus) (UniProt Q8R4B8); experiment: Binding affinity to NLRP3 in wild type C57BL/6 mouse brain incubated for 20 mins in presence of compound 8 by autoradiography; assay type: tissue-based; settings: tested as the 11C-labelled form; outline: as §3
[18] = target: NACHT, LRR and PYD domains-containing protein 3 (Mus musculus) (UniProt Q8R4B8); experiment: Binding affinity to NLRP3 in wild type C57BL/6 mouse brain incubated for 20 mins in presence of compound MCC950 by autoradiography; assay type: tissue-based; settings: tested as the 11C-labelled form; outline: as §3
[19] = target: NACHT, LRR and PYD domains-containing protein 3 (Mus musculus) (UniProt Q8R4B8); experiment: Binding affinity to NLRP3 in C57BL/6 mouse brain expressing nIrp3-/- incubated for 20 mins by autoradiography; assay type: tissue-based; settings: tested as the 11C-labelled form; outline: as §3

NACHT, LRR and PYD domains-containing protein 3 (Mus musculus), sequence (Q8R4B8 whole entry, the tested form may be a part): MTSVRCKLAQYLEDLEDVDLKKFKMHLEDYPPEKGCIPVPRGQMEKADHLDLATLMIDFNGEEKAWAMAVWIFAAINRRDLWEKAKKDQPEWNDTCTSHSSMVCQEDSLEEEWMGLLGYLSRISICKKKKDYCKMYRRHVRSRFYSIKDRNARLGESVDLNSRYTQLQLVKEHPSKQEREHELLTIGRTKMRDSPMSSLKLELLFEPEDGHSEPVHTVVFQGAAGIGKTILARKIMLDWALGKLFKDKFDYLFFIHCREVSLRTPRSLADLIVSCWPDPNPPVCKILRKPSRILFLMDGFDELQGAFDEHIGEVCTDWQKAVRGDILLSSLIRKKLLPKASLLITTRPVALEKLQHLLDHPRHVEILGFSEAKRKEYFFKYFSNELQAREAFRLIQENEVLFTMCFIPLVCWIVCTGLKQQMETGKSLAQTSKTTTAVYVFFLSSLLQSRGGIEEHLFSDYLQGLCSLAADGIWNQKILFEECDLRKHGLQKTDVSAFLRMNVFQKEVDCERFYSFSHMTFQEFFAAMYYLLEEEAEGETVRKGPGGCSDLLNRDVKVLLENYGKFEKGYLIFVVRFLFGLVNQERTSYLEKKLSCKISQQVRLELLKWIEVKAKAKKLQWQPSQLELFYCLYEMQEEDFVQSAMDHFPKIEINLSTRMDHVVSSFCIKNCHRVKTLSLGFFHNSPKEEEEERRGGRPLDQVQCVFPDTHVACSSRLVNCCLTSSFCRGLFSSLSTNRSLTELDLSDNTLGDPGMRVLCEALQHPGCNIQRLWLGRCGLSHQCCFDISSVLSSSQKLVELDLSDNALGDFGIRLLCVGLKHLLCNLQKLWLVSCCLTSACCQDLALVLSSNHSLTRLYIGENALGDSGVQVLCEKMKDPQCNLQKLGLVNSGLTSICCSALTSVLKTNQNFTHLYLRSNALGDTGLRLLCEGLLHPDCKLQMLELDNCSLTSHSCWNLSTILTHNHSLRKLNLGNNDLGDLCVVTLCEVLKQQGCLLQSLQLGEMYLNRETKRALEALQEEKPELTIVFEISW
NACHT, LRR and PYD domains-containing protein 3, sequence (Q8R4B8 whole entry, the tested form may be a part): as above
NLR family CARD domain-containing protein 4 (Mus musculus), sequence (Q3UP24 whole entry, the tested form may be a part): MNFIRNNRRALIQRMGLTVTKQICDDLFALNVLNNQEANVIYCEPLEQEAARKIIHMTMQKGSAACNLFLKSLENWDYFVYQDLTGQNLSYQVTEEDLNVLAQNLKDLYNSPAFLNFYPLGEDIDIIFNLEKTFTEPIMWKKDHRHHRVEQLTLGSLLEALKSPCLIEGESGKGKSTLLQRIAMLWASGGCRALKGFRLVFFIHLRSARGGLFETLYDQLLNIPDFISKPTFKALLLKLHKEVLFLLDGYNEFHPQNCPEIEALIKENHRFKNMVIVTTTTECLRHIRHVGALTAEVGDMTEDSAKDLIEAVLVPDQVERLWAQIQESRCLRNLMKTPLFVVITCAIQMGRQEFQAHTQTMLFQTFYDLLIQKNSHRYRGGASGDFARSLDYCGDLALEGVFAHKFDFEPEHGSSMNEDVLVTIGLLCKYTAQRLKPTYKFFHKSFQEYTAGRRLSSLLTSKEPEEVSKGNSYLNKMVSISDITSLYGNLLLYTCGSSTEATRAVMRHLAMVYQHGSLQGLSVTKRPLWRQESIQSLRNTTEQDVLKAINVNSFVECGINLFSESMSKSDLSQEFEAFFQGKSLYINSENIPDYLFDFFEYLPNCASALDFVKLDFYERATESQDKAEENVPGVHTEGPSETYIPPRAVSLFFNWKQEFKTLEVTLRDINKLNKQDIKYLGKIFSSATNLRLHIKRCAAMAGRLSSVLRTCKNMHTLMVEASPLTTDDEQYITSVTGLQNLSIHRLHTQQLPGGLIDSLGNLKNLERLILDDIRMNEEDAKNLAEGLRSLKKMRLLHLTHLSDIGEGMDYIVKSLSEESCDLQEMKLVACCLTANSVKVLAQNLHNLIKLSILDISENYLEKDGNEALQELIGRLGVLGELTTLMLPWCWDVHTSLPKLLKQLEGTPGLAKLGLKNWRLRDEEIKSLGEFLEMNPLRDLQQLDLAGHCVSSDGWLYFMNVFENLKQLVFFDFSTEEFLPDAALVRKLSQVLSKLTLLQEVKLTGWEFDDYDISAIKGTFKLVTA

| IC50 ([1]; read-out: IC50) [nM] | SMILES | further results |
| --- | --- | --- |
| 12000 | CCCOc1ccc(Cl)cc1Cn1cc(-c2ccc(C(=O)O)cc2)nn1 |  |
| 2470 | COC(=O)c1ccc(-c2cn(Cc3cc(F)c(F)cc3OC)nn2)cc1 |  |
| 2160 | COC(=O)c1ccc(-c2cn(Cc3cccc(Cl)c3)nn2)cc1 |  |
|  | COC(=O)c1ccc(-c2cn(Cc3cc(Cl)ccc3C(F)(F)F)nn2)cc1 | IC50 ([1]; j774.a1): Not Active |
| 510 | COC(=O)c1ccc(-c2cn(Cc3cc(Cl)cc(OC)c3)nn2)cc1 |  |
| 8360 | CCCOc1ccc(Cl)cc1Cn1cc(-c2ccc(C)cc2)nn1 |  |
| 1210 | CCCOc1ccc(Cl)cc1Cn1cc(-c2ccc(C(=O)OC)cc2)nn1 |  |
| 3720 | COC(=O)c1ccc(-c2cn(Cc3ccccc3OC)nn2)cc1 |  |
| 810 | COC(=O)c1ccc(-c2cn(Cc3cc(C(F)(F)F)ccc3OC)nn2)cc1 |  |
| 4280 | CCCOc1ccc(Cl)cc1Cn1cc(-c2ccc(F)cc2)nn1 |  |
| 3130 | COC(=O)c1ccc(-c2cn(Cc3cc(Cl)ccc3O)nn2)cc1 |  |
|  | COC(=O)c1ccc(-c2cn(Cc3cc(Cl)ccc3O[11CH3])nn2)cc1 | SUV [2]: > 3; Drug uptake [3]: Active; Drug uptake [4]: Active; Drug uptake [5]: Active; Drug uptake [6]: Active; Drug uptake [7]: Active |
|  | COC(=O)c1ccc(-c2cn(Cc3cc(F)cc(F)c3OC)nn2)cc1 | IC50 ([1]; j774.a1): Not Active |
|  | COC(=O)c1ccc(-c2cn(Cc3ccccc3)nn2)cc1 | IC50 ([1]; j774.a1): Not Active |
| 2030 | COC(=O)c1ccc(-c2cn(Cc3cc(Cl)ccc3OC)nn2)c(C)c1 |  |
| 2310 | COC(=O)c1ccc(-c2cn(Cc3cc(Cl)ccc3OC)nn2)nc1 |  |
| 4210 | CNC(=O)c1ccc(-c2cn(Cc3cc(Cl)ccc3OC)nn2)cc1 |  |
|  | CCCOc1ccc(Cl)cc1Cn1cc(-c2ccccc2)nn1 | inhibition [8]: Active; inhibition [9]: Active; inhibition [10]: Active; inhibition [11]: Active; inhibition [12]: inactive |
| 1510 | CCCOc1ccc(Cl)cc1Cn1cc(-c2ccc(S(N)(=O)=O)cc2)nn1 |  |
| 1070 | COC(=O)c1ccc(-c2cn(Cc3cc(Br)ccc3OC)nn2)cc1 |  |
|  | COC(=O)c1ccc(-c2cn(Cc3cc(Cl)ccc3OC)nn2)cc1 | inhibition [9]: inactive; inhibition [11]: inactive; inhibition [13]: Active; inhibition [14]: Active; inhibition [15]: inactive; Activity [16]: Active; Activity [17]: Active; Activity [18]: Active; Activity [19]: Active |
| 1610 | COC(=O)c1cccc(-c2cn(Cc3cc(Cl)ccc3OC)nn2)c1 |  |
| 1620 | COC(=O)c1ccc(-c2cn(Cc3cc(Cl)ccc3OC)nn2)c(F)c1 |  |
| 2860 | COC(=O)c1ccc(-c2cn(Cc3c(OC)ccc(F)c3F)nn2)cc1 |  |
| 1310 | COc1ccc(-c2cn(Cc3cc(Cl)ccc3OC)nn2)cc1 |  |
| 14000 | COc1ccc(Cl)cc1Cn1cc(-c2ccc(C(=O)O)cc2)nn1 |  |
| 8060 | COC(=O)c1ccc(-c2cn(Cc3ccccc3OC(F)F)nn2)cc1 |  |
| 1430 | COc1ccc(Cl)cc1Cn1cc(-c2ccc(C(=O)N3CCC3)cc2)nn1 |  |
| 1500 | COC(=O)c1ccc(-c2cn(Cc3cc(F)ccc3OC)nn2)cc1 |  |
| 12800 | CCCOc1ccc(Cl)cc1Cn1cc(-c2ccc(C(F)(F)F)cc2)nn1 |  |

Reference: ChEMBL document CHEMBL5532673, “Design and Discovery of Novel NLRP3 Inhibitors and PET Imaging Radiotracers Based on a 1,2,3-Triazole-Bearing Scaffold” (J Med Chem, 2024)
